Legend:
Zone of skin [1] = experiment: Biodistribution in CD1 mouse skin at 200 to 300 kBq, iv measured at 15 mins by gamma counting analysis; format: ADME, organism-based; details: in vivo, 0.25 h
Summary of the method: (§1)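 Female CD-1 mice received 200–300 kBq [18F]radiotracer intravenously. Blood and urine were sampled under anaesthesia, then mice were killed by cervical dislocation at 5, 15, 30 or 60 min p.i. (n = 3; control at 60 min n = 7). Organs were removed and weighed, activity was gamma-counted, and uptake was expressed as % injected dose per g wet tissue.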

Zone of skin [2] = experiment: Biodistribution in CD1 mouse skin at 200 to 300 kBq, iv measured at 60 mins by gamma counting analysis; format: ADME, organism-based; details: in vivo, 1 h; summary of the method: as §1
Heart [3] = experiment: Biodistribution in CD1 mouse heart at 200 to 300 kBq, iv measured at 5 mins by gamma counting analysis; format: ADME, organism-based; details: in vivo
Summary of the method: (§2)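 Female CD-1 mice, 200–300 kBq radiotracer given iv, n = 3 per time point. Animals anaesthetised for blood and urine sampling, then killed by cervical dislocation at 5, 15, 30 or 60 min p.i. Organs removed, weighed and gamma-counted; uptake expressed as % injected dose per g wet tissue.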

Mus musculus [4] = experiment: Biodistribution in CD1 mouse thymus at 200 to 300 kBq, iv measured at 30 mins by gamma counting analysis; format: ADME, organism-based; details: in vivo, 0.5 h; summary of the method: as §1
Mus musculus [5] = experiment: Biodistribution in CD1 mouse adrenal at 200 to 300 kBq, iv measured at 30 mins by gamma counting analysis; format: ADME, organism-based, Adrenal gland; details: in vivo, 0.5 h; summary of the method: as §2
Liver [6] = experiment: Biodistribution in CD1 mouse liver at 200 to 300 kBq, iv measured at 5 mins by gamma counting analysis; format: ADME, organism-based; details: in vivo; summary of the method: as §1
Kidney [7] = experiment: Biodistribution in CD1 mouse kidney at 200 to 300 kBq, iv measured at 60 mins by gamma counting analysis; format: ADME, organism-based; details: in vivo, 1 h; summary of the method: as §2
Spleen [8] = experiment: Biodistribution in CD1 mouse spleen at 200 to 300 kBq, iv measured at 5 mins by gamma counting analysis; format: ADME, organism-based; details: in vivo; summary of the method: as §1
Kidney [9] = experiment: Biodistribution in CD1 mouse kidney at 200 to 300 kBq, iv measured at 15 mins by gamma counting analysis; format: ADME, organism-based; details: in vivo, 0.25 h; summary of the method: as §2
Brain [10] = experiment: Biodistribution in CD1 mouse brain at 200 to 300 kBq, iv measured at 60 mins by gamma counting analysis; format: ADME, organism-based; details: in vivo, 1 h; summary of the method: as §2
Femur [11] = experiment: Biodistribution in CD1 mouse femur at 200 to 300 kBq, iv measured at 60 mins by gamma counting analysis; format: ADME, organism-based; details: in vivo, 1 h; summary of the method: as §2
Spleen [12] = experiment: Biodistribution in CD1 mouse spleen at 200 to 300 kBq, iv measured at 60 mins by gamma counting analysis; format: ADME, organism-based; details: in vivo, 1 h; summary of the method: as §1
Pancreas = experiment: Biodistribution in CD1 mouse pancreas at 200 to 300 kBq, iv measured at 5 mins by gamma counting analysis; format: ADME, organism-based; details: in vivo; summary of the method: as §1
Urinary bladder = experiment: Biodistribution in CD1 mouse bladder at 200 to 300 kBq, iv measured at 60 mins by gamma counting analysis; format: ADME, organism-based; details: in vivo, 1 h; summary of the method: as §2
Mus musculus [13] = experiment: Biodistribution in CD1 mouse thymus at 200 to 300 kBq, iv measured at 5 mins by gamma counting analysis; format: ADME, organism-based; details: in vivo
Summary of the method: (§3)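 Female CD-1 mice given 200–300 kBq tracer intravenously. Animals anaesthetised for blood and urine sampling, then killed by cervical dislocation at 5, 15, 30 or 60 min (n = 3 per time; n = 7 at 60 min). Organs removed and weighed, activity gamma-counted, expressed as % injected dose per g wet weight. Blocking arm: 10 mg/kg i.p. in 0.9% saline, 10 min before tracer; two-tailed unpaired t test versus control.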

Mus musculus [14] = experiment: Biodistribution in CD1 mouse adrenal at 200 to 300 kBq, iv measured at 5 mins by gamma counting analysis; format: ADME, organism-based, Adrenal gland; details: in vivo; summary of the method: as §2
Heart [15] = experiment: Biodistribution in CD1 mouse heart at 200 to 300 kBq, iv measured at 60 mins by gamma counting analysis; format: ADME, organism-based; details: in vivo, 1 h; summary of the method: as §2
Blood [16] = experiment: Biodistribution in CD1 mouse blood at 200 to 300 kBq, iv measured at 5 mins by gamma counting analysis; format: ADME, organism-based; details: in vivo; summary of the method: as §2
Blood [17] = experiment: Biodistribution in CD1 mouse blood at 200 to 300 kBq, iv measured at 30 mins by gamma counting analysis; format: ADME, organism-based; details: in vivo, 0.5 h; summary of the method: as §2
Heart [18] = experiment: Biodistribution in CD1 mouse heart at 200 to 300 kBq, iv measured at 60 mins by gamma counting analysis in presence of SSR180711; format: ADME, organism-based; details: in vivo, 1 h
Summary of the method: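 Blocking study in female CD-1 mice, n = 7 per blocker, with a matching control group. SSR180711 or NS6740 given at 10 mg kg⁻¹ ip in 0.9% saline 10 min before iv radiotracer (200–300 kBq). Organs taken at 60 min p.i., weighed and gamma-counted; uptake as % ID per g wet weight. Compared with control by two-tailed independent Student's t test.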

Muscle tissue = experiment: Biodistribution in CD1 mouse muscle at 200 to 300 kBq, iv measured at 60 mins by gamma counting analysis in presence of SSR180711; format: ADME, organism-based; details: in vivo, 1 h
Summary of the method: (§4)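 Blocking design in female CD-1 mice, n = 7 per group. The blocker was given at 10 mg kg^-1 i.p. in 0.9% saline 10 min before i.v. 200–300 kBq [18F]radiotracer. Mice were killed at 60 min p.i. and organs weighed and gamma-counted as % ID per g wet weight. Blocked groups were compared with controls by two-tailed independent Student's t test.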

Mus musculus [19] = experiment: Biodistribution in CD1 mouse thymus at 200 to 300 kBq, iv measured at 60 mins by gamma counting analysis in presence of SSR180711; format: ADME, organism-based; details: in vivo, 1 h; summary of the method: as §3
Kidney [20] = experiment: Biodistribution in CD1 mouse kidney at 200 to 300 kBq, iv measured at 30 mins by gamma counting analysis; format: ADME, organism-based; details: in vivo, 0.5 h; summary of the method: as §2
[21] = Biodistribution in CD1 mouse urine at 200 to 300 kBq, iv measured at 60 mins by gamma counting analysis in presence of SSR180711; format: ADME, organism-based; details: in vivo, 1 h; summary of the method: as §3
Zone of skin [22] = experiment: Biodistribution in CD1 mouse skin at 200 to 300 kBq, iv measured at 5 mins by gamma counting analysis; format: ADME, organism-based; details: in vivo; summary of the method: as §1
Mus musculus [23] = experiment: Biodistribution in CD1 mouse large intestine at 200 to 300 kBq, iv measured at 5 mins by gamma counting analysis; format: ADME, organism-based; details: in vivo; summary of the method: as §2
Brain [24] = experiment: Biodistribution in CD1 mouse brain at 200 to 300 kBq, iv measured at 5 mins by gamma counting analysis; format: ADME, organism-based; details: in vivo; summary of the method: as §2
Blood [25] = experiment: Biodistribution in CD1 mouse blood at 200 to 300 kBq, iv measured at 60 mins by gamma counting analysis; format: ADME, organism-based; details: in vivo, 1 h; summary of the method: as §2
Stomach [26] = experiment: Biodistribution in CD1 mouse stomach at 200 to 300 kBq, iv measured at 60 mins by gamma counting analysis in presence of SSR180711; format: ADME, organism-based; details: in vivo, 1 h; summary of the method: as §4
Stomach [27] = experiment: Biodistribution in CD1 mouse stomach at 200 to 300 kBq, iv measured at 15 mins by gamma counting analysis; format: ADME, organism-based; details: in vivo, 0.25 h; summary of the method: as §1
Liver [28] = experiment: Biodistribution in CD1 mouse liver at 200 to 300 kBq, iv measured at 30 mins by gamma counting analysis; format: ADME, organism-based; details: in vivo, 0.5 h; summary of the method: as §1
Femur [29] = experiment: Biodistribution in CD1 mouse femur at 200 to 300 kBq, iv measured at 15 mins by gamma counting analysis; format: ADME, organism-based; details: in vivo, 0.25 h; summary of the method: as §2
Zone of skin [30] = experiment: Biodistribution in CD1 mouse skin at 200 to 300 kBq, iv measured at 60 mins by gamma counting analysis in presence of SSR180711; format: ADME, organism-based; details: in vivo, 1 h; summary of the method: as §4

O=C(Oc1ccc(Br)cc1)N1CCN2CCC1CC2 [SSR180711]
Drug uptake (Zone of skin [1]): 1.4 % ID/g | Drug uptake (Zone of skin [2]): 1.94 % ID/g | Drug uptake (Heart [3]): 3.35 % ID/g | Drug uptake (Mus musculus [4]): 2.6 % ID/g | Drug uptake (Mus musculus [5]): 4.61 % ID/g | Drug uptake (Liver [6]): 6.29 % ID/g | Drug uptake (Kidney [7]): 10.4 % ID/g | Drug uptake (Spleen [8]): 4.22 % ID/g | Drug uptake (Kidney [9]): 10.6 % ID/g | Drug uptake (Brain [10]): 0.18 % ID/g | Drug uptake (Femur [11]): 2.09 % ID/g | Drug uptake (Spleen [12]): 7.46 % ID/g | Drug uptake (Pancreas): 5.16 % ID/g | Drug uptake (Urinary bladder): 1.88 % ID/g | Drug uptake (Mus musculus [13]): 1.95 % ID/g | Drug uptake (Mus musculus [14]): 5.78 % ID/g | Drug uptake (Heart [15]): 1.84 % ID/g | Drug uptake (Blood [16]): 1.6 % ID/g | Drug uptake (Blood [17]): 1.01 % ID/g | Drug uptake (Heart [18]): 1.81 % ID/g | Drug uptake (Muscle tissue): 1.02 % ID/g | Drug uptake (Mus musculus [19]): 2.47 % ID/g | Drug uptake (Kidney [20]): 8.5 % ID/g | Drug uptake [21]: 270 % ID/g | Drug uptake (Zone of skin [22]): 0.81 % ID/g | Drug uptake (Mus musculus [23]): 1.36 % ID/g | Drug uptake (Brain [24]): 0.16 % ID/g | Drug uptake (Blood [25]): 0.78 % ID/g | Drug uptake (Stomach [26]): 7.76 % ID/g | Drug uptake (Stomach [27]): 5.45 % ID/g | Drug uptake (Liver [28]): 8.51 % ID/g | Drug uptake (Femur [29]): 2.15 % ID/g | Drug uptake (Zone of skin [30]): 2.04 % ID/g

From ChEMBL document CHEMBL2380270, “Radiosynthesis and first evaluation in mice of [(18)F]NS14490 for molecular imaging of α7 nicotinic acetylcholine receptors” (Bioorg Med Chem, 2013)
